Rows were chosen to be rich in hits. Some 1.7% of all compounds tested hit in one or more screens of this group.
PP1 counter: counter-screen for PP5 inhibitors: inhibitors of human PP1-alpha. AID 2235. actives 0.9% (n = 320,000). purified PP1alpha, OMFP fluorescence. P62136. inhibition, % at 6.7 µM;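 active = inhibition above the mean inhibition of all tested compounds plus 3 SD, computed separately for each screening campaign, cut at about 15% in these data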
T cell HTS: modulates CD8 T cell binding to vesicles. response (vesicle binding), % at 7 µM. 2C CD8+ T cell-vesicle binding, flow cytometry; hits give low values. actives 0.068% (n = 330,000);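 active = response, share of CD8 T cells binding vesicles, and their 90th percentile fluorescence all below set limits, cut at about 80% in these data, passing the limit was not always enough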;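 note: values below 100% mean blocked vesicle binding to the CD8+ T cells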
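Assay system – 2C mouse CD8+ T cells · Also added – QL9-loaded Drosophila micro-vesicles · Timing – Cell–vesicle co-incubation 1.5 h at 37 °C, staining 20 min on ice · Signal – flow cytometry of vesicle-bound cells · Measure – percent CD8+ FL2 mean versus row control · Controls – Peptide-free naked vesicles (low) and QL9 vesicles with 0.7% DMSO vehicle (high)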
PP5 inh: inhibitors of human protein phosphatase 5 (PP5) | purified PP5c, OMFP substrate fluorescence | inhibition, % at 6.7 µM | P53041 | actives 0.18% (n = 320,000);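 active = inhibition above the campaign's mean inhibition across all tested compounds plus 3 SD, cut at about 9.5% in these data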;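 note: 0% = DMSO only and 100% = 100 µM cantharidin control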
HTR2A ag: mouse HTR2A agonism via beta-arrestin recruitment. P35363. CHO-K1 mHTR2A beta-arrestin complementation, luminescence; percent of 30 µM serotonin response. activation, % at 7.6 µM. actives 0.66% (n = 360,000). AID 624169;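 active = activation above a run cutoff, the mean activation of all tested compounds plus 3 SD, cut at about 14% in these data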;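 note: 0% = plate median of compound wells and 100% = 30 µM serotonin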
JMJD2C inh: human JMJD2C demethylase inhibition; inhibition, % at 2.35 µM; AID 2099; GST-JMJD2C(1-420) H3K9me3 demethylation, DELFIA europium; actives 0.069% (n = 330,000);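 active = more than half of a compound's replicate wells show inhibition beyond 50%, single wells judged on their own value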;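 note: signal counts dimethyl H3K9 product captured on neutravidin plate; 0% = median of DMSO wells and 100% = 0.3 times that DMSO median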
Target sequence (Q9H3R0 1-420 limits assumed): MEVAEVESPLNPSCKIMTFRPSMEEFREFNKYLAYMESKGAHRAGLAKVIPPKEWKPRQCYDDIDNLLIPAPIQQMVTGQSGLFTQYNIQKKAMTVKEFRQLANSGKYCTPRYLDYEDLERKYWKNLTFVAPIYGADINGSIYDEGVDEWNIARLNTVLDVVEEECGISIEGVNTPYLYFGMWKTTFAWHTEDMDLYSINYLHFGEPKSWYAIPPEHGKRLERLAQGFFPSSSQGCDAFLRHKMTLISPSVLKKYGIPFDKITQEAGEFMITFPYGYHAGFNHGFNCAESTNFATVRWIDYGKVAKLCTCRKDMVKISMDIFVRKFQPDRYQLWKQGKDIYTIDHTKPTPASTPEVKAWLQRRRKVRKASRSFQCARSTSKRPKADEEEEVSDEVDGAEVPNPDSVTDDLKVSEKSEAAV
* marks the source's active call; other numbers are inactive results; i = inactive; · = no result given.

SMILES	PP1 counter	T cell HTS	PP5 inh	HTR2A ag	JMJD2C inh
CCOc1ccc(NC(=O)CSc2nnc(C)n2Cc2ccccc2)cc1	16.3*	560.9	-3.9	0.1	-0.1
CCOC(=O)C(Cc1ccc(O)cc1)NC(=O)c1cc2c(cn1)[nH]c1ccccc12 (configuration not stated)	·	·	·	-3.3	·
Cc1ccccc1CC(=O)N1CCN(C(=O)c2ccco2)CC1	-4.0	235.6	3.8	-2.2	-4.3
COCCNC(=O)c1c(N)sc2c1CCCC2	-10.7	819.1	-5.4	·	50.1*
CCCNC(=O)Cn1c(=O)/c(=C\c2ccc(-c3cccc([N+](=O)[O-])c3)o2)s/c1=C\C(=O)C(C)(C)C	15.9*	i	2.1	5.0	13.8
O=C(NCC1CCN(S(=O)(=O)c2ccccc2)CC1)Nc1ccc(F)cc1F	-3.5	728.6	1.0	-1.9	8.3
COc1ccc(C(=O)N/N=C/c2ccc(OC)c(COc3ccccc3)c2)cc1	1.5	227.3	3.3	-4.7	-1.7
CCN(CC)Cc1c(C(=O)N/N=C/c2cccnc2)nnn1-c1nonc1N	-3.3	162.8	-1.0	9.1	3.7
O=c1[nH]cc(S(=O)(=O)N2CCN(c3cccc(C(F)(F)F)c3)CC2)c(=O)[nH]1	15.8*	433.1	-2.2	0.3	0.9
NC(=O)CC(NC(=O)c1ccccc1)c1ccc(N2CCC(Cc3ccccc3)CC2)c([N+](=O)[O-])c1 (configuration not stated)	17.0*	291.7	4.6	-9.1	-3.6
O=C(CCCl)N(Cc1nc2ccccc2c(=O)[nH]1)Cc1cccs1	-2.0	404.2	3.2	0.1	7.5
Cc1noc(C)c1NC(=O)N(C)C[C@H]1Oc2ccc(NS(=O)(=O)c3c(C)noc3C)cc2C(=O)N([C@H](C)CO)C[C@@H]1C	·	257.2	·	2.7	-10.5
C[C@H](CO)N1C[C@H](C)[C@@H](CN(C)C)Oc2c(NS(=O)(=O)c3ccccc3)cccc2C1=O	·	0.0*	·	2.5	9.6
Cc1cc(Cl)ccc1OCC(=O)OCC(=O)NC1CCS(=O)(=O)C1 (configuration not stated)	-3.2	381.7	-1.7	1.8	·
O=[N+]([O-])c1cc(S(=O)(=O)N2CCCCCC2)ccc1Cl	·	·	·	0.1	·
N#CCC(=O)N/N=C\c1ccc(OC/C=C/c2ccccc2)cc1	17.3*	310.3	0.6	-4.4	-6.3
COc1cc(/C=N/NC(=O)c2cncc(Br)c2)cc([N+](=O)[O-])c1O	17.4*	38.9	3.7	-7.1	-7.6
COc1cccc(-n2nnc3c(=O)n(Cc4ccccc4F)cnc32)c1	1.4	273.5	3.1	-3.0	92.3*
O=C(c1cc([N+](=O)[O-])ccc1Cl)N1c2ccccc2Sc2ccccc21	2.1	172.8	-1.1	1.5	12.2
CC(Nc1cccc([N+](=O)[O-])c1)C(=O)Nc1ccc(S(=O)(=O)N2CCCC2)cc1 (configuration not stated)	·	·	·	-4.8	·
O=C(NCc1ccccn1)C1CC(c2ccccc2Cl)=NO1 (configuration not stated)	-1.5	283.8	1.0	14.8*	-0.6
COc1ccc2cc3cc(C(=O)Nc4ccccc4N4CCN(C)CC4)oc3nc2c1	4.2	490.8	3.6	16.2*	3.8
COc1cccc([C@@H]2CC=C(C(=O)O)[C@H](c3cccc(Cl)c3)N2S(=O)(=O)c2ccc(C)cc2)c1	-1.4	808.7	1.1	-4.1	0.4
COc1ccc(N2CCN(C(=O)c3ccc4c(c3)NC(=O)C(CSCc3c(F)cccc3Cl)N4)CC2)cc1 (configuration not stated)	24.7*	392.6	0.8	·	7.0
CCN1CCN(S(=O)(=O)c2c[nH]c(C(=O)OC)c2)CC1	-2.1	376.1	-1.8	-3.8	-4.9
SMILES	PP1 counter	T cell HTS	PP5 inh	HTR2A ag	JMJD2C inh
Cc1cccc(C)c1NS(=O)(=O)c1cc2c3c(c1)CC(=O)N3CCC2	10.2	144.2	0.5	-3.2	54.3*
O=S(=O)(Nc1cccc(S(=O)(=O)N2CCCCC2)c1)c1ccc(Cl)s1	·	159.3	·	4.7	·
O=C(O)c1cccc(N/N=C/c2ccc(OC(F)(F)F)cc2)c1	4.1	364.4	-0.1	-5.8	4.9
c1ccc(-n2cnc3ccccc32)nc1	-1.0	291.5	2.4	-1.2	4.1
CC(NC(=O)Oc1cccc2ccccc12)c1ccccc1 (configuration not stated)	·	·	·	5.6	·
Cc1ccc(-n2c(-c3cccc(C)c3)n[nH]c2=S)cc1	-3.5	196.0	-1.0	2.0	-10.5
O=C(Cc1cccc(NC(=O)C2CCN(C(=O)C3CCCC3)CC2)c1)Nc1cccc(C(=O)N2CCCCC2)c1	·	·	·	8.2	·
CCOC(=O)c1cnc(=O)[nH]c1C	4.0	0.0*	0.1	·	3.8
Nc1nnc(SCC(=O)c2ccc([N+](=O)[O-])cc2)s1	1.1	145.9	-1.1	-0.7	13.4
CCC(/C=N/NC(=O)C(N)=O)CC	5.6	428.7	3.2	2.9	-31.0
Nc1ccc(CSc2ccccc2)cc1	·	·	·	-1.9	·
CC(C)(C)NC(=O)CSc1nc2ccc(NC(=O)CSc3nnnn3Cc3ccccc3)cc2s1	15.8*	336.1	5.6	-1.7	0.5
C[C@H](CO)N1C[C@H](C)[C@@H](CN(C)C(=O)Nc2ccc(C(F)(F)F)cc2)Oc2c(NC(=O)Nc3ccc(C(F)(F)F)cc3)cccc2C1=O	·	328.8	·	15.5*	-9.2
N#C/C(=C\c1ccc(-c2ccc(F)cc2)o1)C(=O)Nc1nc(-c2cccs2)cs1	15.3*	241.0	1.6	-2.1	11.2
C#CCOCCOCCOCCNc1nc(N2CCOCC2)nc(N2CCN(C(=O)CCCCCCCCCCNC(=O)[C@H](CO)n3cc(CCCSC)nn3)CC2)n1	-0.6	516.0	2.1	4.9	-19.4
CCC(=O)N1CCCc2cc(S(=O)(=O)N3CCN(c4ccccn4)CC3)ccc21	0.5	270.2	1.0	-4.8	26.5
CC(C)c1ccc2c(c1)C1(NN=C(c3ccccc3)S1)C(=O)N2 (configuration not stated)	15.7*	498.8	2.8	-0.6	-9.6
CCc1nnc2n1N=C(c1ccc(OC)cc1)CS2	1.7	940.4	0.8	-2.2	-0.1
COc1cc(C[C@@H]2C(=O)OC[C@H]2Cc2ccc(OC)c(OC)c2)ccc1O	-1.5	397.1	-2.2	16.1*	7.1
COc1cc(/C=C/c2ccc3cccc(O)c3n2)cc(Br)c1OC	15.2*	276.1	0.7	-5.8	-4.3
COC(=O)c1sc(N2C(=O)C(O)=C(C(=O)c3ccc(C)o3)C2c2ccco2)nc1C (configuration not stated)	0.6	327.5	5.7	10.5	2.3
COc1cccc(Nc2nc(C(N)CCc3ccccc3)cs2)n1 (configuration not stated)	·	·	·	4.8	·
O=C(OCc1ccccc1)N1CCCCC1c1c(Cl)cccc1Br (configuration not stated)	·	·	·	-3.8	·

Screening data deposited in PubChem BioAssay by several laboratories.
